The text below walks through data of ChEMBL document CHEMBL1158053, “Polyoxygenated sterols from the Formosan soft coral Sinularia gibberosa” (J Nat Prod, 2006).

One data set deals with MDA-MB-231. The data set is described as follows: Cytotoxicity against human MDA-MB-231 cells by MTT assay. The class given is functional, cell-based. In a few lines: (§1)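 ATCC-sourced tumour lines (HepG2, MCF7, MDA-MB-231, A-549) were tested with the MTT colorimetric method.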
A general note: Formazan colour is commonly taken as a measure of viable cells.

The next data set deals with A549. The data set can be described thus: Cytotoxicity against human A549 cells by MTT assay. The class given is functional, cell-based. In a few lines: as §1
In data set [1] the test system is RAW264.7. The data set can be described thus: Antiinflammatory activity against LPS-stimulated mouse RAW264.7 cells assessed as inhibition of iNOS expression at 10 uM after 16 hrs by immunoblot analysis relative to control. The class given is functional. In a few lines: (§2)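 RAW 264.7 murine macrophages (ATCC TIB-71) grown in DMEM with 10% heat-inactivated FBS, 37 °C, 5% CO2. Cells activated with E. coli LPS (0.01 µg/mL) for 16 h with or without compound. Lysates were loaded at equal protein and analysed by SDS-PAGE and Western blot. Antibodies were anti-iNOS and anti-COX-2 (1:1000, 180 min), with β-actin reprobe as loading control. ECL detection. Intensity expressed relative to LPS-only group (100%); mean ± SD, n = 3.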

Data set [2] relates to RAW264.7. The data set can be described thus: Antiinflammatory activity against LPS-stimulated mouse RAW264.7 cells assessed as inhibition of COX2 expression at 10 uM after 16 hrs by immunoblot analysis relative to control. The class given is functional. The procedure, abridged: as §2
A general note: A western blot detects proteins with antibodies after separation by electrophoresis.

Data set [3] has as its system RAW264.7. The data set can be described thus: Cytotoxicity against mouse RAW264.7 cells assessed as cell survival at 10 uM by trypan blue staining. The class given is cell-based. Particulars: raw264.7, 10 µM. The procedure, abridged:
(§3)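 RAW 264.7 macrophages (DMEM, 10% heat-inactivated FBS, 37 °C, 5% CO2) were exposed to compound at 10 or 100 µM alongside the LPS-activation protocol. Viability was scored by trypan blue staining.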

The nature of data set [4]: Cytotoxicity against human Hep G2 cells by MTT assay. In kind it is functional, cell-based. Particulars: HepG2. In a few lines:
as §1

Another data set has as its system MCF7. The data set is described as follows: Cytotoxicity against human MCF7 cells by MTT assay. In kind it is functional, cell-based. The procedure, abridged:
as §1

Data set [5] has as its system RAW264.7. The data set can be described thus: Cytotoxicity against mouse RAW264.7 cells assessed as cell loss at 100 uM by trypan blue staining. In kind it is cell-based. Particulars: raw264.7, 100 µM. In a few lines:
as §3

Data set [6] has as its system RAW264.7. The data set is described as follows: Cytotoxicity against mouse RAW264.7 cells assessed as decrease in beta-actin at 100 uM by trypan blue staining. Particulars: raw264.7, 100 µM. The class given is cell-based.

In brackets after ≈: the same amount, converted by molar mass. Activity calls are given as the source filed them. No cut-off for these calls is given here.

Regarding `C=C(CC[C@@H](C)[C@H]1CC[C@H]2[C@@H]3C[C@@H]4O[C@@]45C[C@@H](O)C[C@H](O)[C@]5(C)[C@H]3CC[C@]12C)C(C)C` [GIBBEROEPOXYSTEROL], the IC50 with MDA-MB-231 stood at 15.9 µg/mL (≈ 36.9 µM); in the data set with A549, 15.5 µg/mL (≈ 36 µM).

For `C=C(/C=C/[C@@H](C)[C@H]1CC[C@H]2[C@@H]3CC(=O)[C@]4(O)C[C@@H](O)C[C@H](O)[C@]4(C)[C@H]3CC[C@]12C)C(C)C` [GIBBEROKETOSTEROL B], the outcome in the data set on RAW264.7 [1] and in the data set on RAW264.7 [2] was inactive. Also, the Activity entry in the data set with RAW264.7 [3] was “Non-toxic”. Besides, the half-maximal inhibitory concentration (IC50) (in data set [4]; with MDA-MB-231; in the data set with A549; in the data set with MCF7) was above 30 µg/mL each time.

For the compound `C=C(/C=C/[C@@H](C)[C@H]1CC[C@H]2[C@@H]3CC(=O)[C@H]4C[C@@H](O)C[C@H](O)[C@]4(C)[C@H]3CC[C@]12C)C(C)C` [GIBBEROKETOSTEROL C], the IC50 (in data set [4]; with MDA-MB-231; with A549; in the data set on MCF7) was above 30 µg/mL in each case.

Consider `C=C(CC[C@@H](C)[C@H]1CC[C@H]2[C@@H]3CC(=O)[C@]4(O)C[C@@H](O)C[C@H](O)[C@]4(C)[C@H]3CC[C@]12C)C(C)C` [GIBBEROKETOSTEROL], for which the Activity is given as 44.5% with RAW264.7 [1]; 68.3% in the data set on RAW264.7 [2]; “Non-toxic” in the data set with RAW264.7 [3]; 38.4% with RAW264.7 [5]; “Active” with RAW264.7 [6]. For the same compound, the IC50 turned out to be 13 µg/mL (≈ 29.1 µM) in [4], 14.4 µg/mL (≈ 32.2 µM) in the data set on MDA-MB-231, 14.5 µg/mL (≈ 32.5 µM) in the data set with A549 and 14.1 µg/mL (≈ 31.6 µM) in the data set on MCF7.

A word on the IC50: it is the concentration at which inhibition is half-maximal.
